Assay type in all cases: binding
In assay [1] the target is T1, cyclin G-associated kinase (GAK) (Homo sapiens, UniProt O14976).
T1 sequence (O14976 20-347): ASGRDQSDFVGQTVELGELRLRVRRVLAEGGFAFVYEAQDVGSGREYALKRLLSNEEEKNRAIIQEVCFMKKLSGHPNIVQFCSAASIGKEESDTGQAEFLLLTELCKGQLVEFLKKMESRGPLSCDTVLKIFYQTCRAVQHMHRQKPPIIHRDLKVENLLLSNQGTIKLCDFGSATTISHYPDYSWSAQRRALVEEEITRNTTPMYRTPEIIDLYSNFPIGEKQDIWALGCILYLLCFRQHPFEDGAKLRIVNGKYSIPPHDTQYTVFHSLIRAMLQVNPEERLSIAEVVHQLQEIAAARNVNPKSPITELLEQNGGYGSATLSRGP
Put plainly: Fragment screening by zonal weak affinity chromatography.

Assay [2] concerns the target T1, cyclin G-associated kinase (GAK). Put plainly: Frontal affinity chromatography on GAK capillary column. A digest of the protocol:
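Human GAK residues 20–347 expressed in E. coli Rosetta (DE3), Ni-NTA and gel-filtration purified, tag removed with TEV protease, then coupled by reductive amination to aldehyde-silica capillary (100 × 0.5 mm). Frontal analysis: 20 mM ammonium acetate pH 6.8, 18 μL/min, 22 °C. Ligand 0.025–0.750 mM, UV 214 nm; DMSO void marker. Saturation moles versus concentration fitted (one-site plus linear nonspecific) for Btot and KD.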

Another assay concerns GAK. Put plainly: Thermal shift assay. Particulars: thermal shift assay performed as described in [32].

As usually defined, the Kd is the constant that tells how readily two partners part at equilibrium. A low value points to higher affinity. On to `Nc1ncnc2c1ncn2[C@@H]1O[C@H](CO)[C@@H](O)[C@H]1O` [adenosine], for which the Kd was 41 µM in assay [1] and 63 µM in assay [2]. With `O=c1c(O)c(-c2ccc(O)c(O)c2)oc2cc(O)cc(O)c12` [Quercetin], the “increase of melting temperature (ΔTm) of GAK” value in the assay with GAK was 9.4 °C.

(Values after PMC3475971 (Analytical and Bioanalytical Chemistry, 2012).)
